Measurements from ChEMBL document CHEMBL3259673, “Campechic acids A and B: anti-invasive polyether polyketides from a soil-derived Streptomyces” (J Nat Prod, 2014).
Converted amounts (≈) assume the structure as drawn. The source made the active and inactive calls. No cut-off for these calls is given here.

Tests used:
[1] = test system: Candida albicans; experiment: Antimicrobial activity against Candida albicans IFO1594 after 20 hrs; type: functional, organism-based
Outline: (§1)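 Broth microdilution. Overnight cultures (20 h, 30 °C, shaken) centrifuged and resuspended in saline at 1 × 10^5 cells/mL, diluted 1:10 into medium with sample in DMSO. C. albicans in yeast nitrogen base + 2% glucose, 30 °C. E. coli in Mueller Hinton broth, 37 °C. Growth read as A650 after 20 h. MIC reported.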

[2] = Selectivity index, ratio of IC50 for cytotoxicity against mouse 26-L5 cells to IC50 for antiinvasive activity against mouse 26-L5 cells; type: toxicity, cell-based; conditions: read-out: Ratio IC50
[3] = test system: Escherichia coli; experiment: Antimicrobial activity against Escherichia coli NIH-JC2 after 20 hrs; type: functional, organism-based; outline: as §1
[4] = test system: Micrococcus luteus; experiment: Antimicrobial activity against Micrococcus luteus ATCC 9343 after 20 hrs; type: functional; conditions: ATCC 9343, 20 h
Outline: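 Micrococcus luteus was grown 20 h at 30 °C with shaking, then pelleted and suspended in saline at 1 × 10^5 cells/mL. It was then mixed 1:10 with Mueller Hinton broth plus compound in DMSO.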

[5] = Antiinvasive activity against mouse 26-L5 cells after 6 to 8 hrs by matrigel assay; type: functional, cell-based
Outline: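 Transwell chambers with 8.0-μm polycarbonate filters coated with Matrigel/fibronectin were used. Cells were fixed in methanol and stained with H&E. Non-invaded cells were swabbed off, and cells on the lower surface were counted in five fields per well. IC50 reported.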

[6] = Cytotoxicity against mouse 26-L5 cells after 24 hrs by crystal violet staining assay; type: cell-based
Outline: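 Colon 26-L5 cells (5 × 10^3/well) were seeded in RPMI with 1% FCS and graded compound concentrations. They were incubated 24 h at 37 °C under 5% CO2, washed with PBS and fixed in 20% formalin. Cells were stained 30 min with crystal violet, the dye was eluted in 30% acetic acid and A590 was read. IC50 reported.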

| Compound | Activity [1] | selectivity ratio [2] | Activity [3] | MIC [4] | IC50 [5] | IC50 [6] |
| --- | --- | --- | --- | --- | --- | --- |
| CC[C@@H](C[C@@H](C)C[C@H](C)C[C@H](C)C(=O)O)C(=O)/C=C(\O)[C@H](C)C[C@H](C)C/C=C/[C@H](C)[C@@H](O)CC1CCC(C)(C2CCC(C)([C@@H](C)O)O2)O1 (stereo partly specified) | inactive | 73 | inactive | 6.25 µg/mL (≈ 9.2 µM) | 5.5 nM |  |
| C[C@H](C/C=C/[C@H](C)[C@@H](O)CC1CCC(C)(C2CCC(C)([C@@H](C)O)O2)O1)C[C@@H](C)/C(O)=C/C(=O)[C@@H](C)C[C@@H](C)C[C@H](C)C[C@H](C)C(=O)O (stereo partly specified) | inactive | 15 | inactive | 6.25 µg/mL (≈ 9.4 µM) | 300 nM | 4500 nM |
